# Test results reported in ChEMBL document CHEMBL4513216, “Probing the Open Global Health Chemical Diversity Library for Multistage-Active Starting Points for Next-Generation Antimalarials” (ACS Infect Dis, 2020).
# Test: Toxicity liver stage against HepG2, at 10uM
# Format: cell-based
# Parameters: test concentration 10 uM, cell line HepG2-A16-CD81EGFP
# Conditions: human, HepG2-A16-CD81EGFP cells; read-out: INHIBITION
# In short: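 Uninfected HepG2-A16-CD81EGFP cells, 3 × 10^3 per well, 1536-well, plated on prespotted compound at 10 μM final, parasite-free screening media added to match infected plates; puromycin 10 μM positive, DMSO 0.5% negative; run in parallel with 48 h PbLuc assay at 37 °C, 5% CO2; viability by CellTiter-Glo luminescence, normalized to controls.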
row,Compound,cytotoxicity at 10 µM [%]
1,CS(=O)(=O)N1CCC(CNC(=O)c2cnccn2)CC1,0.503
2,Cc1cccc2c1nc1n2[C@@H](CNC(=O)C2CCOCC2)COC1,-1.47
3,Cc1ccc(NC(=O)c2cnc(N3CCN(C)CC3)nc2C)cc1C,-7.8
4,CCCC(O)CN1CC(C)(C)CN(C(=O)c2ccc(SC)cc2)CC1=O (stereo not given),-4
5,CCS(=O)(=O)N1CCC(OC)c2ccccc2N(CC(=O)NC)C(=O)C1 (stereo not given),-1.42
6,O=c1[nH]cc(Nc2ccccc2)c(=O)[nH]1,15.6
7,CC(C)C[C@H](NC(=O)N1CCC(Cc2ccccc2)CC1)C(=O)O,-4.13
8,Cc1nn(C2CCS(=O)(=O)C2)c(O)c1Cc1ccc(Br)cc1 (stereo not given),-41.6
9,COc1ccc(N2CCN(C(=O)c3nc(Cl)sc3C(C)C)CC2)cc1,3.17
10,Cc1noc(C2CN(CC(=O)NCC3CCCO3)C2)n1 (stereo not given),-2.56
11,O=C(c1ccsc1)N1CC(c2nc(-c3ccc[nH]c3=O)no2)C1,-7.39
12,COC1(CNC(=O)c2ccc(Cl)c(Cl)c2)CCSC1 (stereo not given),2.05
13,c1cnc(NCc2n[nH]c3c2CCN(Cc2ccncc2)C3)nc1,-3.83
14,Cc1cnc(N2CCC3(CC2)C(c2ccccc2)CC(=O)N3C)nc1 (stereo not given),-4.35
15,CCN1C(=O)CCCC12CCCN(C(=O)c1ccoc1)C2 (stereo not given),-5.83
16,CC(C)Nc1ncnc2c1CCNCC2,-1.43
17,COC[C@H]1CNC(=O)[C@@H]2CCN(Cc3cccc(C)n3)CC[C@H]12,16.7
18,Cc1nnc(N2C[C@H](OCCCn3cccn3)[C@H]3OCCC[C@H]32)s1,13.8
19,Cc1occc1C(=O)N1C[C@@H]2CCCO[C@@H]2[C@H](N(C)Cc2ccco2)C1,6.67
20,Cn1cc(C[C@H]2[C@@H](O)CCN2C(=O)C2CCC2)cn1,-7.44
21,CSc1nc2cc(C)n(CC(=O)NC(C)C)c2c(=O)n1CC(C)C,-4.1
22,Cc1cnc(N2C(=O)CSC2c2cccs2)s1 (stereo not given),0.847

row,Compound,cytotoxicity at 10 µM [%]
1,Cc1cccc(N(C)Cc2cc(=O)n3oc(C)cc3n2)c1,0.14
2,CN1CCCC1c1ccc(N2CCOCC2)cn1 (stereo not given),-2.21
3,CC(=O)N1CCC(c2nccnc2-c2ccc(F)cc2)CC1,-2.22
4,CN1CCN(Cc2cscn2)CC(C(=O)N(C)C)C1 (stereo not given),-5.61
5,COc1ccc(Cc2cccc(C3CCN(C)CC3)n2)cc1,0.153
6,CC(C)C(C(N)=O)c1cccc(Cl)c1 (stereo not given),3.82
7,c1ccc2c(c1)OCCC2NCc1ccc(N2CCOCC2)cc1 (stereo not given),-13.7
8,Cc1nc(Cn2cnc3c(c(Br)nn3C)c2=O)cs1,8.84
9,O=C(NCC(O)Cc1ccccc1)c1ccc2[nH]c(=O)[nH]c2c1 (stereo not given),4.14
10,Cc1cc(C)nc(NC2CCN(CCOC(C)C)CC2)n1,-10.8
11,CCN1CCN2CCCN(S(=O)(=O)c3ccc(C)cc3C)C2C1=O (stereo not given),0.515
12,Cc1cc(NC(=O)N2CCN(C)CC2C)n(Cc2ccccc2)n1 (stereo not given),11.4
13,Cc1cc(C)n(C2CCCN(C(=O)CN(C)c3cnccn3)C2)n1 (stereo not given),3.36
14,N#CCCN(Cc1ccco1)C(=O)CCCNC(=O)c1ccccc1,8.15
15,CCCn1nnnc1COC(=O)C1Cc2cc(Cl)ccc2O1 (stereo not given),-5.68
16,Cc1ccc(CNC(=O)NCc2nccn2C)c(OC(C)(C)C)c1,2.66
17,Cn1c(C2CC2)nc2c1CCN(Cc1nc3ccccc3s1)C2,-4.69
18,COCCSCC(=O)NCc1ccc(N(C)C)nc1,9.15
19,Cn1cc(N2CCCC(Nc3ccc4c(c3)CCCO4)C2=O)cn1 (stereo not given),-6.79
20,COC(=O)CCN(CC1CCOC1)C1CC1 (stereo not given),-9.66
21,Cn1ccnc1COc1ccc(NC(=O)C2CCCO2)cc1 (stereo not given),-14.9
22,CN(Cc1cccs1)C(=O)c1ccc(N2CCOCC2)c(F)c1,-5.56

row,Compound,cytotoxicity at 10 µM [%]
1,Cc1oncc1C(=O)NCC(c1ccccc1Cl)N1CCOCC1 (stereo not given),10.7
2,COCCn1nc(C(=O)N(C)Cc2ccc3ccccc3c2)ccc1=O,-131
3,CCNC(=O)NC(=O)CNC1(c2noc(C)n2)CCCC1,20.6
4,Cc1nc(C)n(CC2CCCN2CC(=O)NCCc2cccs2)n1 (stereo not given),-0.749
5,Cc1nc(N2CCN(C(=O)NCc3cscn3)CC2)sc1C,-11.3
6,O=C(NCCCn1ccnc1)Nc1ccn(CCc2ccccn2)n1,-0.386
7,CCc1nc(C2CCCN(c3nccc(C)n3)C2)no1 (stereo not given),-2.69
8,COCCCNS(=O)(=O)c1cc(Br)sc1C,-6.14
9,CN(C(=O)CN1CCCc2cc(F)cc(F)c21)c1ccccc1,14.2
10,CN(Cc1ccc([S+](C)[O-])cc1)c1ccc(Br)cn1 (stereo not given),11.8
11,CN(Cc1cc2c(cc1OC(F)F)OCO2)Cc1nccn1C,-1.21
12,CC(C)(C)c1ccc(C2(C(=O)NCCCS(C)(=O)=O)CC2)cc1,-12.6
13,COc1ccc(CNC(=O)C2(C#N)CCCC2)cc1,-17.7
14,COc1ccc(C2CCCCCN2S(=O)(=O)N(C)C)cc1 (stereo not given),-9.87
15,CS(=O)(=O)N1CCO[C@@H]2CN(C(=O)N3CCCC3)CC[C@@H]2C1,-101
16,Cc1ccc(CNCC2Cn3nncc3CO2)o1 (stereo not given),-113
17,Cc1cc(C(=O)N2CCc3ncc(CN4CCCCC4)n3CC2)no1,-100
18,Cc1nc(CN2C(=O)CC[C@@H]3[C@H]2CCN3C(=O)C2CCOCC2)cs1,-81.3
19,CCOCC(=O)N1CC[C@@H]2O[C@@H](C)C[C@H]2C1,-69.2
20,CCN(Cc1nccn1C)C(=O)c1ccc(NCc2ccc(C)o2)nc1,9.78
21,O=C(CCC1CCN(C(=O)c2csnn2)CC1)NCc1cccc(Cl)c1,-4.55
22,CC(C)N1CCC(C(=O)N2CCN(c3cccc(C(=O)O)c3)CC2)CC1,6.4

row,Compound,cytotoxicity at 10 µM [%]
1,CCOCCn1nc(C)cc1C(=O)N1CC[C@](O)(CC)[C@H](O)C1,-3
2,CCn1ccnc1C1CCCN(c2nccc3ccccc23)C1 (stereo not given),-2.74
3,Cc1c(C(C)NC2CSCCSC2)cnn1-c1ccc(F)cc1F (stereo not given),-11.1
4,COc1ccc2c(C)c(C(=O)NCCCc3csc(N)n3)oc2c1,2.58
5,Cc1nc(-c2cccc(N3CCC(N4CCCC(C#N)C4)CC3)c2)cs1 (stereo not given),6.22
6,CCc1cc(N(C)CCc2noc(C)n2)nc(N2CCOCC2)n1,4.12
7,CC(C)CN(Cc1ccc(O)c(C(=O)O)c1)Cc1ccccn1,8.5
8,CCC(OC)C(=O)NCc1cc2n(n1)CCCN(C1CCCCC1)C2 (stereo not given),5.3
9,CSc1ccc(C(C(=O)O)N2CCC(C(=O)N3CCCC3)CC2)cc1 (stereo not given),-3.45
10,Cc1cccnc1NCCNc1cc(C(C)C)nc2ccnn12,-5.29
11,CCn1ccnc1C1CCN(Cc2c(F)cccc2F)CC1,-6.82
12,CCn1c(Cn2cncn2)nnc1C1CCN(CCN)CC1,-0.111
13,CSc1ccc(CN(CCO)Cc2nccn2C)cc1,4.98
14,CN(C)C[C@@H]1CN(C(=O)c2cc(-c3ccccc3)n[nH]2)C[C@@H]1CO,-19.9
15,CCC(C)N(Cc1sccc1C)C(=O)c1cc(N)ccn1 (stereo not given),9.8
16,CC(C)Oc1cccc(C(=O)C2CCCN(C(=O)c3ncn[nH]3)C2)c1 (stereo not given),-7.53
17,O=C1NCC2(CCCN(Cc3ccc(Cl)s3)C2)Oc2ccccc21 (stereo not given),8.69
18,CO[C@@H]1CC[C@@H](N(C)C(=O)COc2ccc(F)cc2)[C@H]1O,8.47
19,Cn1cnc2c1CCN(Cc1noc(-c3ccccc3)n1)C2,-1.96
20,O=C(O)c1cc(S(=O)(=O)Nc2cc(F)ccc2F)cc2c1OCCO2,-7.42
21,CS(=O)(=O)CCC(=O)Nc1cnn(-c2ccccc2Cl)c1,-6.66
22,Cc1nn(CC(C)C)c(N(C)C)c1CNCc1cccnc1N(C)C,-7.71

row,Compound,cytotoxicity at 10 µM [%]
1,O=C(NS(=O)(=O)c1ccc2c(c1)OCCO2)c1ccc(Br)cc1F,0.553
2,Cc1nc(CN2CCOC(CNc3cccnn3)C2)oc1C (stereo not given),-7.94
3,COC(=O)c1cccn1C1CCN(CC(=O)NC2CCCCC2)CC1,-8.21
4,Cc1ccc(C)c(CSc2nnc(C(N)Cc3ccccc3)o2)c1 (stereo not given),-0.431
5,O=C(c1cccnc1N1CCN(CCO)CC1)N1CCCC1,-1.32
6,COCCNC(=O)[C@H]1CN(Cc2cccs2)C[C@H]2OCC[C@@H]12,4
7,CCN(C)c1ncnc2c1CCN(S(=O)(=O)c1ccccc1)CC2,-106
8,c1cncc(O[C@@H]2CC[C@H]3[C@H]2OCCN3C2CCCC2)c1,1.76
9,CN(C)Cc1cnc2n1CCN(C(=O)NC1CCCC1)CC2,-3.77
10,CNC(=O)CN1CCOCC2(CN(CCC(F)(F)F)CCO2)C1 (stereo not given),3.59
11,CC(C)OCCCN(Cc1ccncc1)Cc1cccc(F)c1,-15.6
12,CN(Cc1cn2c(n1)CN(Cc1nccs1)CC2)Cc1ccco1,-77.2
13,OCCOCc1nnn2c1CN(c1ncccn1)CCC2,-10.5
14,CN(C)C(=O)N[C@H]1CN(C2CCOCC2)[C@@H]2CCCO[C@H]12,-1.86
15,c1ccc(NC[C@@H]2CCC[C@@H]3CN(Cc4cc[nH]n4)C[C@@H]32)nc1,-111
16,Cc1noc([C@H]2C[C@H]3OCC[C@H]3N(Cc3cccs3)C2)n1,-96.3
17,COCCN1C[C@@H]2[C@@H](OC)CCN(Cc3ccncc3)[C@@H]2C1,5.16
18,Cc1nc(C)c(C(C)NCc2cnc(N3CCOCC3)nc2)s1 (stereo not given),-4.76
19,CC(C)=CCN1C(=O)[C@@H]2CC[C@H]1CN(C(=O)CCc1n[nH]c(C)c1C)C2,5.54
20,NC(=O)c1cccnc1N1C[C@H]2CC[C@@H](C1)N(Cc1ccccn1)C2=O,7.94
21,CC(C)NC(=O)N1C[C@@H]2C[C@H](C(=O)N3CCCC3)[C@H](C1)O2,-101
22,CN(C)S(=O)(=O)N1C[C@@H]2C[C@H](C(=O)Nc3cccnc3)[C@H](C1)O2,-71.7
